Series [1] has as its system Pseudomonas aeruginosa. The series is described as follows: Antibiotic activity against Pseudomonas aeruginosa PA01 assessed as inhibition of bacterial growth incubated for 16 hrs by microtiter broth dilution method. The series is classed as functional. Background: In broth dilution the organism is exposed to a series of concentrations in liquid medium.
The subject of series [2] is Pseudomonas aeruginosa. In words: Bacteriostatic activity against Pseudomonas aeruginosa PA01 assessed as inhibition of bacterial growth by microtiter broth dilution method. The series is classed as functional, organism-based.
Series [3] in a line: Cytotoxicity against human A549 cells assessed as number of viable cells at 100 uM incubated for 24 hrs by calcein-AM and ethidium homodimer-1 staining based flow cytometry. The following applies: read-out: Activity. It counts as toxicity, cell-based. The method, boiled down:
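A549 human lung epithelial carcinoma cells were incubated with compound at up to 100 μM and stained with calcein-AM and ethidium homodimer-1. Viable and dead fractions were determined by confocal microscopy and flow cytometry, against a vehicle control.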

The test system of series [4] is Staphylococcus aureus. In words: Bacteriostatic activity against methicillin-resistant Staphylococcus aureus MW2-USA400 assessed as inhibition of bacterial growth by microtiter broth dilution method. It counts as functional, organism-based.
Series [5] relates to Staphylococcus aureus. The series is described as follows: Antibiotic activity against methicillin-resistant Staphylococcus aureus MN8-USA200 assessed as inhibition of bacterial growth incubated for 16 hrs by microtiter broth dilution method. It counts as functional. The method, boiled down: (§1)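 Microtiter broth dilution assay in liquid medium, run alongside MBC determination, against a Gram-positive panel; the MIC was read as growth inhibition.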

Series [6] in a line: Toxicity in sheep RBC assessed as induction of hemolysis at 200 uM and measured after 1 hr relative to control. The series is classed as cell-based, Ovis aries, Erythrocyte. As to conditions: sheep red blood cells, read-out: Activity. An outline of the steps: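 Hemolytic activity was measured as percent lysis of sheep erythrocytes, with compound tested up to 200 μM.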
In series [7] the test system is Staphylococcus aureus. The series is described as follows: Antibiotic activity against methicillin-resistant Staphylococcus aureus LAC-Fitz-USA300 assessed as inhibition of bacterial growth incubated for 16 hrs by microtiter broth dilution method. It counts as functional. The method, boiled down: as §1
Series [8] deals with Staphylococcus aureus. The series is described as follows: Bacteriostatic activity against methicillin-resistant Staphylococcus aureus MN8-USA200 assessed as inhibition of bacterial growth by microtiter broth dilution method. The series is classed as functional, organism-based.
Series [9] has as its system Staphylococcus aureus. The series is described as follows: Inhibition of ClpX/ClpP activity in methicillin-resistant Staphylococcus aureus USA300 assessed as increase in urease activation incubated of overnight by phenol red dye based microplate reader analysis. The method, boiled down: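 Cell-based ClpXP readout in MRSA USA300 grown in Christensen's urea medium with phenol red indicator. ClpXP inhibition raises urease activity, which hydrolyses urea and releases ammonia, and the rising pH turns the medium from yellow to red. Minimum effective concentration (MEC) was taken as the lowest level that raised urease activity above background.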

A short description of series [10]: Inhibition of C-terminal His tagged Bacillus subtilis ClpY/ClpQ expressed in Escherichia coli BL21 (DE3) using Cbz-Gly-Gly-Leu-AMC as peptide substrate by Cheng-prusoff equation analysis. An outline of the steps: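 Recombinant purified B. subtilis ClpYQ was used for inhibition kinetics. Peptide hydrolysis of the fluorogenic substrate Cbz-GGL-AMC at 100 μM was followed over a range of compound concentrations to give a dose-response curve.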

Series [11] has as its system Enterococcus faecalis. In words: Antibiotic activity against vancomycin resistant Enterococcus faecalis NJ3 assessed as inhibition of bacterial growth incubated for 16 hrs by microtiter broth dilution method. It counts as functional. An outline of the steps:
as §1

In series [12] the test system is Staphylococcus aureus. In words: Bacteriostatic activity against methicillin-resistant Staphylococcus aureus LAC-Fitz-USA300 assessed as inhibition of bacterial growth by microtiter broth dilution method. It counts as functional, organism-based.
The subject of series [13] is Staphylococcus aureus. The series is described as follows: Bacteriostatic activity against methicillin-resistant Staphylococcus aureus IA116-USA100 assessed as inhibition of bacterial growth by microtiter broth dilution method. It counts as functional, organism-based.
In series [14] the test system is Escherichia coli. The series is described as follows: Antibiotic activity against Escherichia coli with delta.tolC mutation assessed as inhibition of bacterial growth by microtiter broth dilution method. It counts as functional, organism-based.
In series [15] the test system is Enterococcus faecalis. In words: Bacteriostatic activity against vancomycin resistant Enterococcus faecalis NJ3 assessed as inhibition of bacterial growth by microtiter broth dilution method. The series is classed as functional, organism-based.
For series [16], the system named is Staphylococcus aureus. In words: Antibiotic activity against methicillin-resistant Staphylococcus aureus IA116-USA100 assessed as inhibition of bacterial growth incubated for 16 hrs by microtiter broth dilution method. The series is classed as functional. The method, boiled down: as §1
For series [17], the system named is Staphylococcus aureus. In words: Antibiotic activity against methicillin-resistant Staphylococcus aureus MW2-USA400 assessed as inhibition of bacterial growth incubated for 16 hrs by microtiter broth dilution method. It counts as functional. The method, boiled down: as §1
Series [18] deals with Staphylococcus aureus. In words: Antibiotic activity against methicillin-resistant Staphylococcus aureus USA300 assessed as inhibition of bacterial growth incubated for 16 hrs in presence of BSA by microtiter broth dilution method. The series is classed as functional. An outline of the steps:
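MIC by microtiter broth dilution against MRSA USA300, with bovine serum albumin added to the medium to assess the effect of protein binding.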

Converted amounts (≈) assume the structure as drawn. The source made the active and inactive calls. No cut-off for these calls is given here.

On to `CCCCCCc1c(O)c(Cl)cc2c1OC1(C2=O)C(Cl)=C(Cl)C(=O)N1C` (stereo not given), for which the MIC is over 32 µg/mL in series [1]; 4 µg/mL (≈ 9.55 µM) in [5]; 4 µg/mL (≈ 9.55 µM) in series [7]; 8 µg/mL (≈ 19.1 µM) in series [11]; 4 µg/mL (≈ 9.55 µM) in [16]; 4 µg/mL (≈ 9.55 µM) in series [17]. The minimal inhibitory concentration (MIC) in [18] is over 32 µg/mL. Besides, the outcome in [2], in [4], in series [8], in series [12], in series [13] and in series [14] was Active. Besides, the outcome in series [15] was Active. Also, in [3], the viability at 24 h, 100 µM was over 95%. The hemolysis at 1 h, 200 µM in series [6] is under 15%. Also, the MEC in series [9] worked out at 1 µg/mL. In series [10], this molecule gave a Ki of 3200 nM.
Consider `CCCCCCc1c(O)c(Cl)cc2c1OC1(C2=O)C(Cl)=C(Cl)C(=O)N1CCCCCC` (stereo not given), for which the MIC in series [1] is over 32 µg/mL; in series [5], 1 µg/mL (≈ 2.05 µM); in series [7] it was 1 µg/mL (≈ 2.05 µM); in series [11], 2 µg/mL (≈ 4.09 µM); in series [16], 1 µg/mL (≈ 2.05 µM); in [17], 1 µg/mL (≈ 2.05 µM). Also, the MIC in series [18] is 32 µg/mL. Also, the result in [2], in [4], in series [8], in series [12], in series [13] and in series [15] was Active. For the same molecule, in [3], the viability at 24 h, 100 µM was over 95%. The hemolysis at 1 h, 200 µM in series [6] is under 5%. Moreover, in series [9], the MEC is 0.067 µg/mL. In series [10], affinity was put at a Ki of 1300 nM.

The MIC is the lowest concentration found to suppress growth. A word on the Ki: it is the equilibrium dissociation constant of an inhibitor or competing ligand from its target. Read a high Ki as a looser hold on the target.

The values above are taken from ChEMBL document CHEMBL5104117, “Armeniaspirol analogues with more potent Gram-positive antibiotic activity show enhanced inhibition of the ATP-dependent proteases ClpXP and ClpYQ” (RSC Med Chem, 2022).
